From BindingDB's records for doi:10.1016/j.ejmech.2010.04.038 (B.V. Patel Pharmaceutical Education and Research …, 2010)

biological target: Transcription factor Jun (Homo sapiens, UniProt P05412); assay: Inhibition of AP1 expressed in HEK293 cells assessed as inhibition of PMA-induced transcriptional activation treated 24 hrs before PMA challenge by luciferase reporter gene assay
Procedure, shortened: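 Six-point dose response […] and rising in ½-log steps, screened as in the primary reporter assay. IC50 calculated from the dose-response data.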

Chain of Transcription factor Jun (P05412 whole entry): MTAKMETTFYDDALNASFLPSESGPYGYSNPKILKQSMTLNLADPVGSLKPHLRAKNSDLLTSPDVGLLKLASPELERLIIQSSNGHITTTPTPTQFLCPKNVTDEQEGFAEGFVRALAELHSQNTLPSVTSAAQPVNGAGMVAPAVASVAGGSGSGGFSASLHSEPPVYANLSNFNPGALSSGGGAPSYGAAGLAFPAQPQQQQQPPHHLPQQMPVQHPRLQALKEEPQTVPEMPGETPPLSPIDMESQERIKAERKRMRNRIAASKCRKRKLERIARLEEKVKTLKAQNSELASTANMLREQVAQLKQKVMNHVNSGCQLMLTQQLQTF

| IC50 [µM] | Structure (SMILES) |
| --- | --- |
| > 500 | CNc1nc(-c2ccccc2)c(-c2nc3ccccc3c(=O)n2-c2ccc(Cl)cc2)s1 [3-(4-Chloro-phenyl)-2-(2-methylamino-4-phenyl-thiazol-5-yl)-3H-quinazolin-4-one] |
| 5.7 | CCOC(=O)Nc1nc(-c2ccccc2)c(-c2nc3ccccc3c(=O)n2-c2ccccc2)s1 [[5-(4-Oxo-3-phenyl-3,4-dihydro-quinazolin-2-yl)-4-phenylthiazol-2-yl]-carbamic acid ethyl ester] |
| 14 | COc1ccc(-n2c(-c3sc(Nc4ccc(Cl)cc4)nc3-c3ccccc3)nc3ccccc3c2=O)cc1 [2-[2-(4-Chloro-phenylamino)-4-phenyl-thiazol-5-yl]-3-(4-methoxy-phenyl)-3H quinazolin-4-one] |
| 4.3 | O=c1c2ccccc2nc(-c2sc(Nc3ccc(Cl)cc3)nc2-c2ccccc2)n1-c1ccc(Cl)cc1 [3-(4-Chloro-phenyl)-2-[2-(4-chloro-phenylamino)-4-phenyl-thiazol-5-yl]-3H-quinazolin-4-one] |

| Structure (SMILES) | IC50 [µM] |
| --- | --- |
| CNc1nc(C)c(-c2nc3ccccc3c(=O)n2-c2ccc(Cl)cc2)s1 [3-(4-Chloro-phenyl)-2-(4-methyl-2-methylamino-thiazol-5-yl)-3H-quinazolin-4-one] | 3 |
| CCOC(=O)Nc1nc(C)c(-c2nc3ccccc3c(=O)n2-c2ccc(Cl)cc2)s1 [{5-[3-(4-Chloro-phenyl)-4-oxo-3,4-dihydro-quinazolin-2-yl]-4-methyl-thiazol-2-yl}-carbamic acid ethyl ester] | 10 |
